Drawing on ChEMBL document CHEMBL1148671, “Synthesis and antibacterial activity of C12 des-methyl ketolides” (2006), this text covers MIC for six compounds.

Common to all, as to assay type: functional
The subject of assay [1] is Haemophilus influenzae. The assay is described as follows: Antibacterial activity against Haemophilus influenzae 49247 by broth microdilution method. In outline: (§1)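 In vitro activity was read as the minimum inhibitory concentration (MIC) by broth microdilution and reported in μg/mL. The S. pneumoniae panel included erythromycin-resistant strains carrying mef or erm genes. Telithromycin and clarithromycin were run as comparators in every assay.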
(In broth dilution the organism is exposed to a series of concentrations in liquid medium.)

For assay [2], the system named is Staphylococcus epidermidis. Put plainly: Antibacterial activity against Staphylococcus epidermidis f50654 by broth microdilution method. The method in brief:
as §1

Assay [3] relates to Staphylococcus aureus. The assay is described as follows: Antibacterial activity against Staphylococcus aureus 29213 by broth microdilution method. Particulars: ATCC29213. In outline:
as §1

Assay [4] deals with Staphylococcus epidermidis. Put plainly: Antibacterial activity against Staphylococcus epidermidis 14990 by broth microdilution method. In outline: as §1
The test system of assay [5] is Streptococcus pneumoniae. The assay is described as follows: Antibacterial activity against Streptococcus pneumoniae 280-962 by broth microdilution method. The method in brief: as §1
In assay [6] the test system is Enterococcus faecalis. The assay is described as follows: Antibacterial activity against Enterococcus faecalis 29212 by broth microdilution method. In outline: as §1
For assay [7], the system named is Streptococcus pyogenes. Put plainly: Antibacterial activity against Streptococcus pyogenes 8668 by broth microdilution method. The method in brief:
as §1

Assay [8] concerns Enterococcus faecalis. Put plainly: Antibacterial activity against Enterococcus faecalis bc11148-2 by broth microdilution method. In outline:
as §1

The test system of assay [9] is Streptococcus pneumoniae. Put plainly: Antibacterial activity against erythromycin-resistant Streptococcus pneumoniae erm 6849 by broth microdilution method.
In assay [10] the test system is Streptococcus pneumoniae. Put plainly: Antibacterial activity against Streptococcus pneumoniae 297-749 by broth microdilution method. The method in brief: as §1
In assay [11] the test system is Staphylococcus aureus. Put plainly: Antibacterial activity against Staphylococcus aureus 33591 by broth microdilution method. In outline:
as §1

The test system of assay [12] is Streptococcus pneumoniae. Put plainly: Antibacterial activity against Streptococcus pneumoniae 49619 by broth microdilution method. The method in brief: as §1
Assay [13] has as its system Streptococcus pneumoniae. Put plainly: Antibacterial activity against erythromycin-resistant Streptococcus pneumoniae mef 5654 by broth microdilution method.
The subject of assay [14] is Haemophilus influenzae. Put plainly: Antibacterial activity against Haemophilus influenzae 2762 by broth microdilution method. In outline: as §1

≈ marks a conversion by molar mass, not a printed value. A value given as a limit tells only on which side of the number the result lay.

In the case of `CC[C@H]1OC(=O)[C@H](C)C(=O)[C@H](C)[C@@H](O[C@@H]2O[C@H](C)C[C@H](N(C)C)[C@H]2O)[C@](C)(OC)C[C@@H](C)C(=O)[C@H](C)[C@@H]2[C@@H]1OC(=O)N2CCCCc1ccnc2ccccc12`, the MIC in assay [1] is 1.56 µg/mL (≈ 1.99 µM); in assay [2] it was 0.1 µg/mL (≈ 0.128 µM); in [3] it was 0.1 µg/mL (≈ 0.128 µM); in assay [4], 0.1 µg/mL (≈ 0.128 µM); in assay [5] it was at most 0.05 µg/mL; in assay [6], at most 0.05 µg/mL. In addition, the MIC in assay [7] was at most 0.05 µg/mL; in assay [8] it was over 50 µg/mL; in assay [9], 6.25 µg/mL (≈ 7.99 µM); in [10] it was at most 0.05 µg/mL; in assay [11] it was over 50 µg/mL; in [12], at most 0.05 µg/mL. This compound also yielded an MIC in assay [13] of 0.1 µg/mL (≈ 0.128 µM).
For `CC[C@H]1OC(=O)[C@H](C)C(=O)[C@H](C)[C@@H](O[C@@H]2O[C@H](C)C[C@H](N(C)C)[C@H]2O)[C@](C)(OC)C[C@@H](C)C(=O)[C@H](C)[C@@H]2[C@@H]1OC(=O)N2CCCCn1cnc(-c2ccccc2)c1`, the MIC in [1] is 3.13 µg/mL (≈ 3.93 µM); in assay [2], 0.2 µg/mL (≈ 0.251 µM); in [3], 0.2 µg/mL (≈ 0.251 µM); in assay [4], 0.1 µg/mL (≈ 0.125 µM); in assay [5], at most 0.05 µg/mL; in assay [6] it was 0.1 µg/mL (≈ 0.125 µM). In addition, the MIC is at most 0.05 µg/mL in assay [7]; over 50 µg/mL in [8]; 0.78 µg/mL (≈ 0.979 µM) in assay [9]; at most 0.05 µg/mL in assay [10]; over 50 µg/mL in assay [11]; at most 0.05 µg/mL in [12]. The same compound yielded an MIC in assay [13] of 0.2 µg/mL (≈ 0.251 µM).
For the compound `CC[C@H]1OC(=O)[C@H](C)C(=O)[C@H](C)[C@@H](O[C@@H]2O[C@H](C)C[C@H](N(C)C)[C@H]2O)[C@](C)(OC)C[C@@H](C)C(=O)[C@H](C)[C@@H]2[C@@H]1OC(=O)N2CCCCn1ccc2ccccc21`, the MIC in assay [1] is 6.25 µg/mL (≈ 8.12 µM); in assay [2] it was 0.4 µg/mL (≈ 0.519 µM); in [3] it was 0.4 µg/mL (≈ 0.519 µM); in assay [4] it was 0.2 µg/mL (≈ 0.26 µM); in assay [5] it was at most 0.05 µg/mL; in assay [6], 0.1 µg/mL (≈ 0.13 µM). For the same compound, the MIC in assay [7] is at most 0.05 µg/mL; in assay [8], over 50 µg/mL; in assay [9], 6.25 µg/mL (≈ 8.12 µM); in [10], at most 0.05 µg/mL; in assay [11], over 50 µg/mL; in [12], at most 0.05 µg/mL. This compound also registered an MIC in [13] of 0.2 µg/mL (≈ 0.26 µM).
With `CC[C@H]1OC(=O)[C@H](C)C(=O)[C@H](C)[C@@H](O[C@@H]2O[C@H](C)C[C@H](N(C)C)[C@H]2O)[C@](C)(OC)C[C@@H](C)C(=O)[C@H](C)[C@@H]2[C@@H]1OC(=O)N2CCCCn1ccc2ncccc21`, the MIC in assay [14] was 0.78 µg/mL (≈ 1.01 µM); in [1], 1.56 µg/mL (≈ 2.02 µM); in [2], 0.4 µg/mL (≈ 0.519 µM); in assay [3] it was 0.2 µg/mL (≈ 0.259 µM); in assay [4] it was 0.4 µg/mL (≈ 0.519 µM); in [5] it was at most 0.05 µg/mL. For the same compound, the MIC in [6] is 0.1 µg/mL (≈ 0.13 µM); in assay [7], at most 0.05 µg/mL; in assay [8], 6.25 µg/mL (≈ 8.11 µM); in [9], 0.2 µg/mL (≈ 0.259 µM); in [10] it was at most 0.05 µg/mL; in [11] it was over 50 µg/mL. Further, the MIC was at most 0.05 µg/mL in assay [12] and 0.2 µg/mL (≈ 0.259 µM) in assay [13].
As for `CC[C@H]1OC(=O)[C@H](C)C(=O)[C@H](C)[C@@H](O[C@@H]2O[C@H](C)C[C@H](N(C)C)[C@H]2O)[C@](C)(OC)C[C@@H](C)C(=O)[C@H](C)[C@@H]2[C@@H]1OC(=O)N2CCCCn1cnc2cccnc21`, the MIC in assay [1] is 3.13 µg/mL (≈ 4.05 µM); in assay [2] it was 0.4 µg/mL (≈ 0.518 µM); in assay [3] it was 0.2 µg/mL (≈ 0.259 µM); in [4], 0.2 µg/mL (≈ 0.259 µM); in [5], at most 0.05 µg/mL; in [6], at most 0.05 µg/mL. Further, the MIC in assay [7] was at most 0.05 µg/mL; in assay [8], 50 µg/mL (≈ 64.8 µM); in assay [9] it was 0.78 µg/mL (≈ 1.01 µM); in [10], at most 0.05 µg/mL; in [11], over 50 µg/mL; in assay [12], at most 0.05 µg/mL. This compound returned an MIC in assay [13] of 0.78 µg/mL (≈ 1.01 µM).
`CC[C@H]1OC(=O)[C@H](C)C(=O)[C@H](C)[C@@H](O[C@@H]2O[C@H](C)C[C@H](N(C)C)[C@H]2O)[C@](C)(OC)C[C@@H](C)C(=O)[C@H](C)[C@H]2N(CCCCn3cnc(-c4cccnc4)c3)C(=O)O[C@]12C` [TELITHROMYCIN] returned an MIC in assay [13] of 0.4 µg/mL (≈ 0.493 µM).
